Measurements published in PubChem BioAssay.
Activity calls are given as the source filed them.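 Rule for the calls, unless noted: active = viability at or below 30% in both replicate assays; inconclusive = viability at or below 30% in just one of the two assays; inactive = the rest.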

Assays:
[1] = reducers of endogenous Her2 protein level, primary screen, SKBR3 breast tumor cells, AlphaScreen, ATP viability (AID 461;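 active = Her2 level under about 52% in both replicate screens, with viability over 70% of control, limit read from the data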;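 for Her2 level: lower value means less Her2 protein in the cells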;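 for viability: percent of carrier control wells set as 100% viability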); conditions: 18-24 h, measured here: SKBR3 viability, ATP luminescence, at 10 µM
[2] = target: Receptor tyrosine-protein kinase erbB-2 (Homo sapiens) (UniProt P04626); test: as above; conditions: 18-24 h, at 10 µM, stronger effect = lower value
Sequence of Receptor tyrosine-protein kinase erbB-2 (Homo sapiens) (P04626 whole entry, looked up): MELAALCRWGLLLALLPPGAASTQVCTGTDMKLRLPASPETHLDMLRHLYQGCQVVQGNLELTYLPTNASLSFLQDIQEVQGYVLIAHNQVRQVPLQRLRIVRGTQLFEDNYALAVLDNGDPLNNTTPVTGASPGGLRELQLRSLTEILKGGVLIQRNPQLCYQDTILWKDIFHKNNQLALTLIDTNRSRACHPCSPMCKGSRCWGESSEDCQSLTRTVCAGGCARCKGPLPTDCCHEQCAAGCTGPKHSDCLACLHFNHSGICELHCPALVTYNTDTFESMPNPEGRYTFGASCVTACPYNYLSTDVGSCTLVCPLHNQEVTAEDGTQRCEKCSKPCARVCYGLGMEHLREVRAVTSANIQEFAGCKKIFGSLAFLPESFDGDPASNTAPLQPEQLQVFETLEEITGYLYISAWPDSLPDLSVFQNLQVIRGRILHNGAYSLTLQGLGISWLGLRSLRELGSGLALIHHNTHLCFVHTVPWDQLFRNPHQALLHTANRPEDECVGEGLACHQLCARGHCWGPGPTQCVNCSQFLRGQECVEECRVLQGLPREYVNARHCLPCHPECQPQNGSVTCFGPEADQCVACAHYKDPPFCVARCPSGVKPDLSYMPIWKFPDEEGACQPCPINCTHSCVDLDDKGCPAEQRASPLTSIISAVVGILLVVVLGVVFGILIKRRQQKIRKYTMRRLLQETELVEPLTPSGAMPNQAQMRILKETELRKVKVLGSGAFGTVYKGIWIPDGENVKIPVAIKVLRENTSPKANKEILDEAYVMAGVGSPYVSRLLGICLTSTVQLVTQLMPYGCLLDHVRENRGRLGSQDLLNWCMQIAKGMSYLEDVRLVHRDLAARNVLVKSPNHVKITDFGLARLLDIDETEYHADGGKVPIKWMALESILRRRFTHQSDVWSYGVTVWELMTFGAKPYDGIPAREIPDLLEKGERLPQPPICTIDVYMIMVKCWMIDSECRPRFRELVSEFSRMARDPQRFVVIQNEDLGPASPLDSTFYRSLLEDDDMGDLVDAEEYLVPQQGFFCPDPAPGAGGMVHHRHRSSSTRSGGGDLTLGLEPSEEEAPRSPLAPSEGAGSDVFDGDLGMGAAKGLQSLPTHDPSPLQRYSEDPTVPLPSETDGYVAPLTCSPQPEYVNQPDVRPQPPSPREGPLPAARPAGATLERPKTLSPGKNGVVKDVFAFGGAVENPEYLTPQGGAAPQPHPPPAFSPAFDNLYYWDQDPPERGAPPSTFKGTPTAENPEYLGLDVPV

[3] = SK-BR-3 cell growth inhibitors, pilot screen, 24 h, human (AID 572;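 active = viability at or below 10% of carrier control in both of two separate runs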;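 note: compound exposure lasted between 18 and 24 h rather than exactly 24 h; 100% = carrier-treated control wells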); conditions: SK-BR-3 viability, CellTiter-Glo luminescence, at 10 µM, stronger effect = lower value
[4] = HUVEC growth inhibition – cell-based, human, primary screen (AID 575); conditions: HUVEC proliferation, CellTiter-Glo luminescence, 72 h; at 10 µM; stronger effect = lower value;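 note: 100% = median of untreated cell wells with 0.1% DMSO on each plate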
Procedure, shortened: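 Material: primary human umbilical vein endothelial cells / Schedule: 72 h exposure, 37 °C, 5% CO2, 30 min RT equilibration / Signal: ATP-based CellTiter-Glo luminescent read / Read-out basis: percent of median DMSO-control luminescence / Control set: 32 DMSO-only cell-control wells (high), 32 MePR drug-control wells (low) per plate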

[5] = growth inhibitors of H69AR lung tumor, primary screen, human, duplicate replicates (AID 580;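 active = viability at or under a set limit in both replicates, limit being median viability minus 3 SD, cut at about 48% in these data, passing the limit was not always enough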;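 note: 100% = mean luminescence of untreated wells and 0% = no signal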); conditions: H69AR lung tumor cells viability, ATP luminescence, 72 h; at 10 µM; stronger effect = lower value
[6] = reversal of MRP1-mediated doxorubicin resistance, pilot screen, H69AR cells, doxorubicin co-treatment (AID 601;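 active = viability loss from added drug above about 55%, and viability with drug at most 40%, in both replicates, limit read from the data, passing the limit was not always enough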); conditions: CellTiter-Glo, 72 h, at 10 µM; for differential viability (reversal): stronger effect = higher value
[7] = 384-well plate pilot, post-Golgi transport modulator project, inhibition of yeast transport mutant growth (AID 636; in the data active = inhibition above about 31%); conditions: absorbance 615 nm, about 18 h, stronger effect = higher value
[8] = growth suppression of yeast trafficking mutant, preliminary HTS, modulators of trafficking downstream of Golgi apparatus project, 1536-format plate, OD 615 nm (AID 637; in the data active = inhibition above about 30%); conditions: yeast transport mutant growth, absorbance 615 nm, 18 h; stronger effect = higher value
[9] = H69AR cells + 2 uM doxorubicin, measured here: viability with 2 uM doxorubicin, stronger effect = lower value
[10] = H69AR cells, compound alone cytotoxicity

SMILES	viability [1] [%]	Her2 level [2]	viability [3]	viability [4]	viability [5]	differential viability (reversal) ([6]; H69AR cells + 2 uM doxorubicin)	viability [6, 9] [%]	viability [6, 10] [%]	inhibition [7]	inhibition [8]
COC(=O)c1ccccc1NC(=O)c1ccc(COc2ccccc2)o1	71.5	106% (inactive)	71.5% (inactive)	94.6% (inactive)	98.3% (inactive)	0.68% (inactive)	97.6	98.3	-6.13% (inactive)	-4.1% (inactive)
Cc1ccc2cc(C#N)c(NCCCNC(=O)C3CCCO3)nc2c1 (stereo not given)	106	73% (inactive)	106% (inactive)	104% (inactive)	99% (inactive)	12.6% (inactive)	86.4	99	-6.71% (inactive)	6.19% (inactive)
O=C(Nc1cccnc1)c1ccc2c(c1)C(=O)N(Cc1cccnc1)C2=O	96.5	99.5% (inactive)	96.5% (inactive)	103% (inactive)	102% (inactive)	7.77% (inactive)	94.7	102	-2.93% (inactive)	-1.64% (inactive)
O=c1[nH]c(SCc2cc(=O)n3ccccc3n2)nc2c1CCC2	101	83.5% (inactive)	101% (inactive)	74.7% (inactive)	85.2% (inactive)	1.62% (inactive)	83.6	85.2	-2.76% (inactive)	-2.22% (inactive)
Cc1nc2ccccc2n1CCC(=O)Nc1cccc(F)c1	88	90% (inactive)	88% (inactive)	93.6% (inactive)	79.9% (inactive)	-10.1% (inactive)	90	79.9	0.38% (inactive)	-5.33% (inactive)
Nc1ccc(-n2c(N)c(C(=O)NCc3ccc4c(c3)OCO4)c3nc4ccccc4nc32)cc1	72.5	66.5% (inactive)	72.5% (inactive)	64.6% (inactive)	55.5% (inactive)	-17.4% (inactive)	72.9	55.5	-1.73% (inactive)	6.61% (inactive)
CN(C(=O)c1ccno1)c1nnc(-c2cnccn2)s1	107	102% (inactive)	107% (inactive)	108% (inactive)	103% (inactive)	6.98% (inactive)	95.9	103	-6.22% (inactive)	1.83% (inactive)
